The values below come from ChEMBL document CHEMBL2021869, “Pharmacological evaluation of a novel cyclic phosphatidic acid derivative 3-S-cyclic phosphatidic acid (3-S-cPA)” (Bioorg Med Chem, 2012).

The source made the active and inactive calls. The calls are words filed in the database; no cut-off is given here.

What is called inhibition is how much of the control response was suppressed. Broadly, the logP is the decadic logarithm of the partition coefficient of the neutral form, usually between octanol and water. Read a high logP as higher lipophilicity.

For data set [1], the target named is Autotaxin (Homo sapiens) (UniProt Q13822). The data set is described as follows: Inhibition of ATX-mediated human MDA-MB-231 cell migration at 10 uM after 8 hrs by Cyto Fluor spectrophotometry relative to lysophosphatidyl choline. In short, it runs like this:
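Calcein-AM-stained MDA-MB-231 cells (4 × 10^5 cells/mL in DMEM with 0.1% fatty-acid-free BSA) placed in upper wells over 8-µm pore membranes; lower wells held 200 µM LPC plus 10 µM compound. Incubated 8 h at 37 °C; non-migrated cells wiped off, migrated-cell fluorescence read at 485/530 nm. Percent of LPC-only control; triplicate wells, ≥3 independent experiments.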

For data set [2], the target named is Autotaxin (Bos taurus) (UniProt A1A4K5). The data set can be described thus: Inhibition of ATX in fetal bovine serum using FS-3 as substrate at 10 uM after 2 hrs by fluorescence assay. In a few lines: (§1)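 ATX source: fetal bovine serum, mixed with compound in 0.1% BSA and 1 µM FS-3 in Tris-HCl pH 8.0 buffer (1 mM CaCl2, 1 mM MgCl2, 5 mM KCl, 140 mM NaCl). Fluorescence (485/530 nm) read before and after 2 h at 37 °C; pre-incubation value subtracted, normalized to vehicle as percent inhibition; triplicate wells, mean ± S.E.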

For data set [3] the target is unchanged. The data set can be described thus: Inhibition of ATX in fetal bovine serum using FS-3 as substrate at 0.1 to 10 uM after 2 hrs by fluorescence assay. In a few lines:
as §1

The subject of data set [4] is Rattus norvegicus. The data set is described as follows: Antinociceptive activity in Wistar rat assessed as reduction in somato-somatic C-reflex at 0.2 mg/kg, iv by electromyogram analysis relative to control. It is filed as functional, organism-based. Details: dose 0.2 mg/kg. In short, it runs like this:
(§2)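 Anesthetised adult male Wistar rats (310–370 g; pentobarbital 50 mg/kg ip); jugular vein catheter for iv dosing at 0.2 mg/kg, blood pressure and heart rate monitored, end-tidal CO2 kept near 3.0%. Reflex EMG evoked by single shocks, averaged over ~50 trials at 3-s intervals; response area expressed as percent of control size 0–15 min before injection; mean ± S.E.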

Data set [5] has as its system Rattus norvegicus. The data set is described as follows: Antinociceptive activity in Wistar rat assessed as reduction in A-reflex at 0.2 mg/kg, iv by electromyogram analysis relative to control. It is filed as functional, organism-based. More on the design: dose 0.2 mg/kg. In short, it runs like this:
as §2

Data set [6] relates to Rattus norvegicus. The data set can be described thus: Antinociceptive activity in Wistar rat assessed as somato-somatic C-reflex at 0.2 mg/kg, iv by electromyogram analysis relative to control. It is filed as functional. In short, it runs like this:
as §2

Data set [7] has as its system Rattus norvegicus. The data set can be described thus: Neuroprotective effect against transient cerebral ischemia-induced delayed neuronal death in Wistar rat hippocampal CA1 region assessed as reduction in pyknosis and shrinkage of cells at 180 ug/kg/5 days dosed through mini-osmotic pump measured after 5 days of occlusion for 8 mins by hematoxylin/eosin based staining relative to control. It is filed as functional, organism-based. In a few lines:
(§3)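 Male Wistar rats under halothane; compound (180 µg·kg−1·5 days−1) or 0.2% fatty-acid-free BSA vehicle given by subcutaneous pump implanted 35–60 min before ischemia. Vertebral arteries ligated, both carotids occluded 8 min at ~37.5 °C. On day 5, formalin perfusion and paraffin sections (6 µm) of hippocampal CA1 stained with HE or anti-GFAP.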

Data set [8] relates to Rattus norvegicus. The data set can be described thus: Neuroprotective effect against transient cerebral ischemia-induced delayed neuronal death in Wistar rat hippocampal CA1 region assessed as decrease in GFAP accumulation at 180 ug/kg/5 days dosed through mini-osmotic pump measured after 5 days of occlusion for 8 mins by immunohistochemical staining relative to control. It is filed as functional, organism-based. In a few lines:
as §3

Data set [9] in a line: Lipophilicity, Log P of the compound. It is filed as physicochemical. Particulars: octanol/water.
For data set [10], the species on record is Rattus norvegicus. The data set is described as follows: Ratio of natural cPA effective dose to compound effective dose for antinociceptive activity in Wistar rat assessed as reduction in somato-somatic C-reflex. It is filed as functional.

As for `CCCCCCCCCCCCCCCC(=O)OCC1CSP(=O)(O)O1` (racemic), the inhibition in [1] is > 40%.

The compound `CCCCCC/C=C\CCCCCCCC(=O)OC[C@@H]1CSP(=O)(O)O1` gave an inhibition in data set [2] of 40%.

As for `CCCCCCCC/C=C\CCCCCCCC(=O)OCC1CSP(=O)(O)O1` (racemic), the inhibition in [1] is > 40%.

In the case of `CCCCCC/C=C\CCCCCCCC(=O)OC[C@H]1CSP(=O)(O)O1`, in data set [3], the inhibition entry is “Active”.

With `CCCCCCCCCCCCCCCCCC(=O)OCC1CSP(=O)(O)O1` (racemic), in data set [1], the inhibition was > 40%.

For the compound `CCCCCC/C=C\CCCCCCCC(=O)OCC1CSP(=O)(O)O1.CCN(CC)CC` (racemic), the inhibition in [1] is > 40%. The result in data set [4], in data set [7] and in [8] was Active. The outcome in [5] was inactive. The Activity in data set [6] was 87%. In data set [9], this compound registered a logP of 5.96.

`CCCCCC/C=C\CCCCCCCC(=O)OCC1COP(=O)([O-])C1.[Na+]` (racemic): the Activity in [6] was 83%. Moreover, in [10], the “fold change (FC)” value is listed as 10. Moreover, in [3], the inhibition result is “Active”.
